# Compound activity as filed in PubChem BioAssay.
# This is a sample that favours compounds with a hit; in the whole collection about 2.9% have one here.
# proKLK7 act = proKLK7 (human) activation, primary screen; P49862; purified proKLK7, EDANS-DABCYL substrate fluorescence; 100% is mature enzyme control, 0% vehicle; activation, % at 7 µM; hit rate 0.9% among 370,000;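 active = activation above the mean of all tested compounds plus 3 SD, computed per campaign excluding outliers beyond control limits, cut at about 13% in these data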
# Target sequence (P49862 whole entry, looked up): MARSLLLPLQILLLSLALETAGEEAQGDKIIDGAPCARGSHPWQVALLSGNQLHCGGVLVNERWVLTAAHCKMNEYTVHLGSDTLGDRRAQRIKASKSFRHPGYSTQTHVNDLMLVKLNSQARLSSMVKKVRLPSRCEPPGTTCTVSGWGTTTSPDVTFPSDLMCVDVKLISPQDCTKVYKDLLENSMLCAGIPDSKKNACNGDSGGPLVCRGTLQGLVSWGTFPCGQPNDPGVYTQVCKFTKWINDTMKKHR
# Tn6 DDE FP = DD(E)-Tn6 binding inhibition, primary FP screen; inhibition, % at 8.3 µM; Fibrin DD(E) TRITC-Tn6 fluorescence polarization displacement; P02675; hit rate 0.21% among 370,000;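 active = inhibition above a per-campaign cutoff: mean of compounds within control limits plus 3 SD, cut at about 15% in these data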;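 note: 0% = median of all compound wells on the plate and 100% = blocking peptide control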
# Target sequence (P02675 whole entry, looked up): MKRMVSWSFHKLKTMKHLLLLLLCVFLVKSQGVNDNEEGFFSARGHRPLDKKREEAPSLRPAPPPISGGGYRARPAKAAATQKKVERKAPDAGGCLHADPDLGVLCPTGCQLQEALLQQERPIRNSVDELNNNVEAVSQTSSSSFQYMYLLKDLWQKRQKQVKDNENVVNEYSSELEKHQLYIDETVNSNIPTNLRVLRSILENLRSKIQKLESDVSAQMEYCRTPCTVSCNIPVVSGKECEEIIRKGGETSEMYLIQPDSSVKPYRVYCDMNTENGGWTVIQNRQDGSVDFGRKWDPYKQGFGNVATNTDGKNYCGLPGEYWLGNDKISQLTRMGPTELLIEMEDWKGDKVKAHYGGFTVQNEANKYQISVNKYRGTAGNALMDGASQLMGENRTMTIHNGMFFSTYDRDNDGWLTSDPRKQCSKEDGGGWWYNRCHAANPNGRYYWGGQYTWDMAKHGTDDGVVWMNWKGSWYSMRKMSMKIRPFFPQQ
# CRFBP-R2 block = blocks CRF-induced signaling of the CRF-BP/CRF-R2 complex; HEK293 CRF-R2/CRF-BP, CRF-induced calcium fluorescence; inhibition, % at 11.8 µM; hit rate 0.59% among 350,000;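 active = inhibition of the ligand-induced calcium signal above about 50% at the single tested concentration, limit read from the data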
# CRFR2-BP ag = agonists of human CRF-binding protein/CRF-R2 receptor complex | HEK293 CRF-R2/CRF-BP, calcium dye fluorescence (FLIPR); percent of saturating CRF peptide response | activation, % at 13.2 µM | hit rate 0.46% among 350,000 | AID 588473;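 active = activation of at least 50%, plus an integration ratio under a set limit after plate pattern correction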;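 note: plate controls were neutral control wells without compound for no effect and CRF at EC100 for full effect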
# Tn7 DDE FP = disrupts Tn7 cyclic peptide binding to fibrin D-Dimer-E complex. hit rate 0.13% among 370,000. inhibition, % at 8.3 µM. P02675. FP displacement of FITC-Tn7 peptide from fibrin DD(E); 0% = median of compound wells per plate. AID 720508;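 active = inhibition above the mean of compounds falling within the control limits plus 3 SD of them, cut at about 14% in these data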;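 note: 0% = plate median of compound wells and 100% = 10 µM Aha-Tn7 peptide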
#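 Assay system: Human clot-derived fibrin DD(E) complex | Buffer or medium: Tris/NaCl/CaCl2 buffer, pH 7.8 | Repeats: One replicate per compound | Benchmarks: Aha-Tn7 high control | Measure: % inhibition scaled between sample-field median and high-control FP | Schedule: 10 min plus 3 h, room temperature | Signal: Fluorescence polarization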
# CendR NRP1 mod = alters CendR peptide binding to human NRP-1; hit rate 0.85% among 360,000; FAM-RPARPAR peptide binding to NRP-1, fluorescence polarization; AID 602438; O14786; inhibition, % at 25 µM;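 active = inhibition or corrected inhibition above about 18%, plus a signal ratio from 0.5 to 1.5, limit read from the data, passing the limit was not always enough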
# KLK7 act conf = proKLK7 activation, confirmation | shares compounds with proKLK7 act | activation, % at 7 µM | hit rate 68% among 3,200 | purified proKLK7, EDANS-DABCYL substrate fluorescence; scaled: vehicle 0, mature enzyme 100;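 active = activation, as change over the incubation, above the mean of all tested compounds plus 3 SD, cut at about 13% in these data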
# EDANS interfere = fluorescence interference counter-screen for KLK7 activators | shares compounds with proKLK7 act | EDANS-DABCYL substrate fluorescence interference, no enzyme, 4 h; solvent 0%, active enzyme control 100% | AID 686952 | hit rate 80% among 3,200 | activation, % at 7 µM;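 active = activation above the all-compound mean plus 3 SD, ignoring values outside control-based bounds, cut at about 4.8% in these data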;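 note: value is the 4 h activation minus the activation read at time zero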
# * = called active by the depositor; . = no result given.
SMILES,proKLK7 act,Tn6 DDE FP,CRFBP-R2 block,CRFR2-BP ag,Tn7 DDE FP,CendR NRP1 mod,others
Cc1c(P(=S)(c2ccccc2)c2ccccc2)c2ccccc2n1C,.,3.4,.,.,0.2,.,
Clc1cc(Cl)cc(CN2Cc3ccccc3-n3nncc3C2)c1,0.1,-3.7,.,.,-0.8,.,
CC1=Nc2ccccc2/C1=C/c1c(O)[nH]c(=O)[nH]c1=O,0.3,0.1,6.0,-1.6,12.3,-6.3,
CNc1ccc2oc(C[C@H]3O[C@@]4(CC[C@H]3C)O[C@H]([C@H](C)C(=O)c3ccc[nH]3)[C@H](C)C[C@H]4C)nc2c1C(=O)O,3.4,-2.1,-229.4,211.2*,-8.0,-17.3,
O=C(NC(CCC(O)CO)P(=O)(Oc1ccccc1)Oc1ccccc1)OCc1ccccc1 (configuration not stated),0.2,3.9,.,.,-5.8,.,
O=c1[nH]c(=O)n(CCC2=CCCCC2)c(O)c1C=NCCCn1ccnc1,-0.2,-1.2,0.3,1.1,1.7,-22.9,
Clc1cccc(Cl)c1NC1=NCCS1,0.5,-6.9,-7.4,3.0,1.7,5.3,
Cc1ccc2c(c1)=NC(=O)/C(=C/c1c(O)[nH]c(=O)[nH]c1=O)C=2,17.8*,1.6,1.0,-2.4,0.7,-9.7,KLK7 act conf=45.9*;EDANS interfere=45.0*
Cc1ccc(-[n+]2c(Cc3nn(-c4ccccc4)c(C)[n+]3-c3ccc(C)cc3)nn(-c3ccccc3)c2C)cc1,0.0,-4.0,-9.3,0.4,-5.7,26.8*,
Nc1c(C(=O)NCc2ccco2)c2nc3ccccc3nc2n1CCN1CCCCC1,62.8*,2.9,-8.6,7.0,5.5,-75.3,KLK7 act conf=-56.6;EDANS interfere=-69.0
c1ccc2c(NC3=NCCS3)cccc2c1,0.0,-4.2,0.5,0.7,4.7,26.5*,
CC1(C)CSC(=NCc2ccccc2)N1,0.2,1.7,4.1,190.8*,-5.4,-1.6,
CC(C)C[C@H]1C(=O)N2CCC[C@H]2[C@]2(O)O[C@](NC(=O)[C@@H]3C=C4c5cccc6[nH]cc(c56)C[C@H]4N(C)C3)(C(C)C)C(=O)N12,.,.,-23.4,40.1,.,46.3,
COC(=O)C1=C(c2ccc(OC(F)(F)F)cc2)C[C@@H]2CC[C@H]1N2C(=O)NCc1ccco1,-0.2,-1.3,.,.,-0.6,.,
O=P(OCCCl)(OCCCl)OCCCl,0.2,-0.3,.,.,1.6,.,
COC(=O)C1=C(c2ccc(F)cc2OCc2ccccc2)C[C@@H]2CC[C@H]1N2C(=O)NCc1ccc(F)cc1,0.3,-2.2,11.7,2.4,-1.9,6.0,
Cc1ccc(N2C(=O)NC(=O)/C(=C\c3ccoc3)C2=O)cc1,-1.0,8.9,-75.9,53.6*,-17.6,-104.7,
CN(C)CCN=Cc1c(O)n(CCC2=CCCCC2)c(=O)[nH]c1=O,27.2*,-1.6,-4.3,-1.1,-0.8,-14.4,KLK7 act conf=1.0;EDANS interfere=-0.3
O=S(=O)(c1ccc(Cl)cc1)N1Cc2ccc(Br)cc2-n2nncc2C1,0.9,-1.8,.,.,-1.2,.,
O=c1ccc2cc(OC3O[C@H](CO)[C@@H](O)[C@H](O)[C@H]3O)c(O)cc2o1 (some centres not stated),53.0*,-8.5,-11.8,0.1,-1.4,-8.9,KLK7 act conf=59.1*;EDANS interfere=74.0*
O=C1CC=C2C3CC4N(CCC45c4ccccc4N1C25)CC3=CCO (configuration not stated),-0.4,-1.4,-12.8,-0.3,-0.3,-1.4,
CN1CC[C@@H]2CN[C@H](c3ccccc3)C[C@@H]21,0.1,-2.4,.,.,1.4,.,
Cc1cc(OC(=O)c2cccs2)c2c3c(c(=O)oc2c1)CCCC3,0.0,-4.2,52.5*,11.8,-8.3,-2.4,
COc1ccc(CC(=O)N2C[C@H]3C[C@@H](C2)c2cccc(=O)n2C3)cc1,-0.6,-0.5,5.0,-0.5,-1.2,-3.2,
CC[C@]12CCN(CC3(O)CC3)C(Cc3ccc(O)cc31)C2(C)C,0.1,-3.6,.,.,-4.4,.,
SMILES,proKLK7 act,Tn6 DDE FP,CRFBP-R2 block,CRFR2-BP ag,Tn7 DDE FP,CendR NRP1 mod,others
Cc1ccc(N2C(=O)CC(=O)NC2=O)c(C)c1,1.0,5.7,56.7*,-1.0,-1.0,3.3,
CCC(CO)NC(=O)C1C=C2c3cccc4[nH]cc(c34)CC2N(C)C1 (configuration not stated),7.0,-5.0,-9.9,10.5,3.1,49.1*,
Cc1c(CC(=O)N2C[C@H]3C[C@@H](C2)c2cccc(=O)n2C3)c(=O)oc2cc(O)c(Cl)cc12,72.6*,-2.1,-7.7,2.0,4.0,-4.9,KLK7 act conf=59.5*;EDANS interfere=67.7*
Cc1c(CC(=O)N2C[C@H]3C[C@@H](C2)c2cccc(=O)n2C3)c(=O)oc2c(C)c(O)ccc12,65.2*,-5.3,15.1,0.6,-8.0,22.6,KLK7 act conf=67.9*;EDANS interfere=71.9*
C=C(C=O)CC1CC(O)[C@]2(C)OC3CC4OC5C[C@]6(C)O[C@]7(C)CCC8OC9C[C@]%10(C)OC%11C(C)=CC(=O)OC%11CC%10OC9C[C@@H](C)C8OC7CC6O[C@]5(C)C/C=C\C4OC3CC2O1 (some centres not stated),.,3.7,.,.,7.0,.,
O=C(CN1C(=O)[C@@H](Cc2ccc(O)cc2)N=C(c2ccccc2)c2ccccc21)NC1CCCCC1,0.4,-2.1,.,.,7.7,.,
C[C@H](NC(=O)OCc1ccccc1)C(=O)NC(Cc1ccccc1)P(=O)(Oc1ccccc1)Oc1ccccc1 (some centres not stated),-0.3,0.0,.,.,4.8,.,
CC(=O)C1=C(C)OC2=C(C(=O)CCC2)[C@@]12C(=O)N(C)c1ccccc12,0.2,2.1,.,.,-4.4,.,
O=C(COc1ccccc1F)N1CCN(CCN2C(=O)c3cccc4cccc(c34)C2=O)CC1,0.4,-0.8,69.5*,-0.1,1.0,-9.1,
O=C(O)CCl,-0.3,-8.0,.,.,2.2,.,
CNc1cc(Cl)c2nonc2c1[N+](=O)[O-],0.9,-1.0,75.5*,1.1,-0.5,14.8,
COC(=O)C1=C(c2ccccc2OCc2ccccc2)C[C@@H]2CC[C@H]1N2C(=O)NCc1ccc(F)cc1,0.4,-6.2,17.7,-0.9,6.2,22.2*,
Cc1cc([N+](=O)[O-])c(Cl)cc1NC(=O)C(C)C,0.1,3.7,12.2,-2.9,-7.7,9.1,
CC(C)S(=O)(=O)N1Cc2ccc(Br)cc2-n2nncc2C1,0.1,2.9,.,.,-4.9,.,
Cc1c(CCC(=O)N2C[C@H]3C[C@@H](C2)c2cccc(=O)n2C3)c(=O)oc2c(C)c(O)ccc12,84.4*,-2.9,.,.,3.2,0.1,KLK7 act conf=73.2*;EDANS interfere=77.6*
C[C@H]1CC[C@@H]2[C@@H](C)[C@H]3[C@H](C[C@H]4[C@@H]5CC=C6C[C@@H](O[C@@H]7O[C@H](CO)[C@H](O)[C@H](O[C@@H]8O[C@H](CO)[C@@H](O)[C@H](O)[C@H]8O)[C@H]7O[C@@H]7O[C@@H](C)[C@H](O)[C@@H](O)[C@H]7O)CC[C@]6(C)[C@H]5CC[C@]34C)N2C1,0.8,1.6,-21.7,67.4*,-0.4,-106.3,
O=C(NCCN1CCC2(CC1)C(=O)NCN2c1ccccc1)c1cccs1,0.1,-6.3,.,.,-1.9,.,
